High-throughput results: PubChem BioAssay, several laboratories
Lmaj promast: Leishmania major promastigote growth inhibition; Leishmania major promastigotes, resazurin fluorescence viability; inhibition, % at 10 µM; actives 9% (n = 200,000);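 note: promastigotes grown with compound for 44 hours at 28 °C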
PfGluPho inh: PfG6PD (Plasmodium falciparum) enzyme inhibition; actives 0.78% (n = 350,000); PfGluPho enzyme, NADPH resazurin-diaphorase fluorescence; inhibition, % at 20 µM;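 active = inhibition reaching at least a set limit at 20 µM in the primary screen, cut at about 59% in these data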;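 note: 0% = DMSO wells with substrate and 100% = DMSO wells lacking glucose-6-phosphate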
G6PDH CS: inhibits Leuconostoc G6PDH, flagging false hits in G6PDH-based assays; Purified L. mesenteroides G6PDH, diaphorase/resazurin coupled fluorescence, 45 min; AID 1020; inhibition, % at 5 µM; actives 0.12% (n = 200,000)
Redox H2O2 prof: compounds producing H2O2 with reducing agent – biochemical, NIH compound library profiling, artefact control for MLSCN library redox annotation, primary screen; DTT-dependent redox cycling H2O2, phenol red/HRP absorbance; 100% = 100 µM peroxide control, 0% = buffer; activation, % at 10 µM; actives 0.03% (n = 200,000);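 active = activation of at least 50% relative to the plate's high and low controls in the primary single-dose screen; inactive = activation below 50%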;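 note: compound incubated with DTT at 0.8 mM final as the reducing agent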
Diaphorase inh: counter-screen for diaphorase-based assays: diaphorase inhibitors and chemical oxidizers | actives 0.69% (n = 190,000) | diaphorase resazurin-to-resorufin fluorescence, NADH, 16 min; bacterial (C. kluyveri) enzyme, not human | AID 1217 | inhibition, % at 20 µM;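 active = primary screen inhibition at 20 µM above a set limit, cut at about 50% in these data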;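 note: plate controls were DMSO with full reaction for no effect and wells lacking NADH for full effect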
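Test system: diaphorase enzyme from Clostridium kluyveri; amount: diaphorase at 0.14 U/mL in enzyme working solution; detection: fluorescence of resorufin formed from resazurin, Ex 544/Em 590 nm; times: reaction incubation of 16 min at room temperature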
Diaph act CS: activates diaphorase or chemically reduces, flagging diaphorase assay artifacts | Diaphorase/resazurin coupled assay, resorufin fluorescence, 16 min; active compounds read high; 1 = vehicle wells, 0 = NADH-free wells | activation factor at 20 µM | actives 0.005% (n = 190,000) | AID 1229;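 active = diaphorase activity raised at least twofold by the compound at 20 µM; inactive = activation factor below 2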
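Material: Purified diaphorase enzyme from Clostridium kluyveri | Buffer or medium: 50 mM HEPES pH 7.4 with 4.542 mM MgCl2, 0.005% Tween 20 | Times: 16 min enzyme reaction, ambient temperature | Signal: Red resorufin fluorescence at 544/590 nm excitation/emission | Measure: Increased resorufin signal from activators or reducing compounds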
PfGluPho conf: PfG6PD inhibition, single-dose confirmed. shares compounds with PfGluPho inh. recombinant PfGluPho, NADPH-diaphorase-resazurin fluorescence. inhibition, % at 20 µM. actives 34% (n = 2,400). AID 504753;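 active = inhibition of at least 50% at 20 µM in any single replicate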;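 note: 0% = DMSO with substrate and 100% = DMSO lacking glucose-6-phosphate substrate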
Diaphorase 10uM: inhibits diaphorase or oxidizes, flagging false PfG6PD hits | shares compounds with PfGluPho inh | diaphorase-coupled resazurin reduction, fluorescence, NADPH 10 uM | inhibition, % at 20 µM | actives 39% (n = 820) | AID 504862;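 active = average inhibition reaching 50% or more with the compound at 20 µM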;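 note: resorufin red fluorescence formed as diaphorase reduces resazurin using NADPH; 0% = DMSO with enzyme and 100% = DMSO without enzyme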
Diaphorase 30uM: diaphorase inhibition or oxidation at 30 uM NADPH; actives 29% (n = 820); inhibition, % at 20 µM; shares compounds with PfGluPho inh; AID 504863; Diaphorase/resazurin coupled assay, resorufin fluorescence;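 active = inhibition averaging 50% or more, tested at 20 µM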;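 note: 0% = DMSO with enzyme and 100% = DMSO wells lacking diaphorase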
The depositor's hits bear a star. The sample as a whole holds a higher share of hits than the screen did. Cut-off read from the data, not from the text of the source, unless noted: active = inhibition above about 50%; inactive = the rest.

For CCN(CC)S(=O)(=O)c1cc(NC(=O)COC(=O)c2ccc(NC(=O)CC#N)cc2)ccc1C the results were Lmaj promast -11, PfGluPho inh -16, G6PDH CS 3, Redox H2O2 prof 0, Diaphorase inh 16 and Diaph act CS 0.8.
Screening CCCCCn1c(=O)[nH]c2cc(C(=O)NCCN3CCC(C)CC3)ccc2c1=O returned PfGluPho inh -2.
Screening Cc1cc(OCC(=O)NCCc2c[nH]c3ccccc23)c2c(C)cc(=O)oc2c1 returned PfGluPho inh 19.
For O=S(=O)(c1ccc2oc(=S)[nH]c2c1)N1CCOCC1 the results were PfGluPho inh 66* and PfGluPho conf 19.
O=C(c1ccc(=O)[nH]c1)N1CCN(S(=O)(=O)c2ccccc2)CC1 was read as PfGluPho inh -6.
O=[N+]([O-])c1ccc(-c2csc(N3CCCCCC3)n2)cc1 was read as PfGluPho inh 24.
Cc1c(NC(=S)N/C(=N/S(=O)(=O)c2ccc(Cl)cc2)c2ccccc2)c(=O)n(-c2ccccc2)n1C was read as PfGluPho inh -3.
Screening Nc1ccccc1SSc1ccccc1N returned PfGluPho inh 69* and PfGluPho conf 44.
`CCOc1ccc2c(ccc(/C=C/c3cc(C)c4cccnc4c3O)[n+]2C)c1` gave PfGluPho inh 92* and PfGluPho conf 40.
For Cc1ccc(-c2nc(N3CCN(C)CC3)c3ccccc3n2)cc1 the results were PfGluPho inh 5.
For COc1cccc2c3cccc(OC)c3c3[nH]cnc3c12 the results were PfGluPho inh 68* and PfGluPho conf 33.
For CCn1nc(C(=O)OCC(=O)c2ccc(F)cc2)c2ccccc2c1=O the results were Lmaj promast -3, PfGluPho inh -7, G6PDH CS -4, Redox H2O2 prof 0, Diaphorase inh 5 and Diaph act CS 1.
For Cc1cc(C(=O)CSc2nnc(-c3cccs3)o2)c(C)n1-c1ccccc1 the results were Lmaj promast 0, PfGluPho inh 79*, G6PDH CS -35, Redox H2O2 prof -2, Diaphorase inh 29, Diaph act CS 0.7 and PfGluPho conf 43.
Screening O=C(N/N=C/c1ccc2c(c1)OCO2)c1sc2cc(Cl)ccc2c1Cl returned Lmaj promast 11, PfGluPho inh -8, G6PDH CS 4, Redox H2O2 prof 1, Diaphorase inh -12 and Diaph act CS 1.1.
CCCCN(Cc1ccco1)S(=O)(=O)c1csc(C(N)=O)c1 was read as PfGluPho inh 0.
O=C1C=C(N2CCOCC2)c2ccccc2C1=O was read as PfGluPho inh 71*, PfGluPho conf 54*, Diaphorase 10uM 73* and Diaphorase 30uM 83*.
For N#C/C(C(=O)Nc1ccc(Cl)cc1)=C(/S)Nc1ccccc1 the results were PfGluPho inh 95*, PfGluPho conf 83*, Diaphorase 10uM -18 and Diaphorase 30uM -3.
CN(CCc1ccccc1)C(=O)c1ccc(NC(=O)Cc2ccc(NC(=O)C3CCN(C(=O)CCc4ccccc4)CC3)cc2)cc1 was read as PfGluPho inh -7.
For O=[N+]([O-])c1ccc(S(=O)(=O)CC2CSc3nc4ccccc4n32)cc1 (stereo not given) the results were Lmaj promast 3, PfGluPho inh -16, G6PDH CS -1, Redox H2O2 prof -1, Diaphorase inh 7 and Diaph act CS 0.9.
For N#CC1=C2SCN(c3ccc(F)cc3)CN2C(=O)CC1c1cccc(F)c1 (stereo not given) the results were Lmaj promast -2, PfGluPho inh 69*, G6PDH CS 42, Redox H2O2 prof -1, Diaphorase inh 48, Diaph act CS 0.5 and PfGluPho conf 25.
`CC(=O)Nc1cccc(NC(=O)COC(=O)CO/N=C(\C)c2ccc3c(c2)OCO3)c1` gave PfGluPho inh 3.
Cc1cccc(/C=N\NC(=O)c2sccc2-n2cccc2)c1 was read as Lmaj promast 6, PfGluPho inh 71*, G6PDH CS -2, Redox H2O2 prof 8, Diaphorase inh 2, Diaph act CS 1 and PfGluPho conf 42.
`CCCCOc1ccc(Cc2n[nH]c(=S)n2N)cc1` gave Lmaj promast 34, PfGluPho inh 61*, G6PDH CS 26, Redox H2O2 prof 0, Diaphorase inh 7, Diaph act CS 0.9, PfGluPho conf 50*, Diaphorase 10uM -20 and Diaphorase 30uM -17.
Screening c1ccc(-c2nnc3sc(-c4csc5c4CCCC5)nn23)cc1 returned Lmaj promast 13, PfGluPho inh 73*, G6PDH CS -26, Redox H2O2 prof -5, Diaphorase inh 3, Diaph act CS 1 and PfGluPho conf 3.
`CN(C(=O)c1cc2n(n1)C(C(F)(F)F)CC(c1ccco1)N2)c1ccccc1` (stereo not given) gave Lmaj promast 13, PfGluPho inh 94*, G6PDH CS 5, Redox H2O2 prof 1, Diaphorase inh 7, Diaph act CS 0.9, PfGluPho conf 66*, Diaphorase 10uM 80* and Diaphorase 30uM 53*.
`Brc1ccc(/C=N/Nc2ccc3ccccc3n2)cc1` gave Lmaj promast 1, PfGluPho inh 6, G6PDH CS 3, Redox H2O2 prof 0, Diaphorase inh -4 and Diaph act CS 1.
`CCOc1ccc(S(=O)(=O)Nc2cc(SCC(=O)O)c(O)c3ccccc23)cc1` gave PfGluPho inh 104*, PfGluPho conf 97*, Diaphorase 10uM 46 and Diaphorase 30uM 32.
